pEC50, pIC50, pKi: −log10 of the molar value. Calls of active or inactive are those of the source. No cut-off for these calls is given here.
Assays:
[1] = Inhibition of polyamine transport system-mediated [3H]-spermidine uptake in DFMO-treated human L3.6PL cells after 48 hrs in presence of spermidine and aminoguanidine; conditions: for pEC50: Homo sapiens, L3.6pl, read-out: EC50
[2] = Cytotoxicity against human L3.6PL cells assessed as growth inhibition after 48 hrs by MTS assay in presence of aminoguanidine; format: cell-based; conditions: for pIC50: Homo sapiens, L3.6pl; for IC10: human, l3.6pl
CHO-MG = test: Cytotoxicity against polyamine transport-deficient CHO-MG cells assessed as growth inhibition after 48 hrs by MTS assay in presence of aminoguanidine; format: ADME, cell-based; conditions: Cricetulus griseus
Method in brief: (§1)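 CHO and transport-deficient CHO-MG* cells (CHO-MG* medium with 2 μg/mL L-proline) plated at 10 000 cells/mL and pretreated 24 h with 1 mM aminoguanidine. Compound in PBS added after overnight incubation, then 48 h at 37 °C, 5% CO2. Growth read by MTS formazan absorbance at 490 nm against untreated control.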

[3] = Competitive inhibition of polyamine transport system-mediated [3H]-spermidine uptake in DFMO-treated human L3.6PL cells after 15 mins by Lineweaver-Burk plot analysis in presence of aminoguanidine
Method in brief: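 3H-spermidine uptake in L3.6pl cells in HBSS (with Ca2+/Mg2+) at 37 °C for 15 min, with 3H-Spd fixed at 1 μM and PTI at 0–3 μM. Cells were lysed in 0.1% SDS, counted by scintillation and normalized to BCA protein.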

CHO = test: Cytotoxicity against CHO cells assessed as growth inhibition after 48 hrs by MTS assay in presence of aminoguanidine; format: cell-based, Cricetulus griseus; conditions: for pIC50: Cricetulus griseus, CHO; for IC10: chinese hamster, cho; method in brief: as §1
[4] = Inhibition of polyamine transport system-mediated [3H]-spermidine uptake in DFMO-treated CHO cells after 48 hrs in presence of spermidine and aminoguanidine; conditions: Cricetulus griseus
[5] = Cytotoxicity against human L3.6PL cells assessed as growth inhibition after 48 hrs by MTS assay; format: cell-based
Homo sapiens [6] = organism: Homo sapiens; test: Inhibition of polyamine transport system-mediated [3H]-spermidine uptake in DFMO-treated human L3.6PL cells after 48 hrs in presence of spermine and aminoguanidine
Homo sapiens [7] = organism: Homo sapiens; test: Inhibition of polyamine transport system-mediated [3H]-spermidine uptake in DFMO-treated human L3.6PL cells after 48 hrs in presence of putrescine and aminoguanidine
Homo sapiens [8] = organism: Homo sapiens; test: Inhibition of polyamine transport system in DFMO-treated human L3.6PL cells assessed as reduction in intracellular spermidine level at 7 uM after 48 hrs by HPLC analysis in presence of spermidine and aminoguanidine relative to control; format: cell-based
Method in brief: (§2)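 L3.6pl cells (450 000 per 6 mL medium with 10% FBS) pretreated 24 h with 250 μM aminoguanidine, then 48 h at 37 °C with DFMO 8 mM, Spd 1 μM, PTI 7 μM, alone or combined. Acid lysates dansylated with 1,7-diaminoheptane as internal standard and polyamines quantified by HPLC as nmol/mg BCA protein. Growth given relative to untreated control.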

Homo sapiens [9] = organism: Homo sapiens; test: Inhibition of polyamine transport system in human L3.6PL cells assessed as reduction in intracellular spermidine level at 7 uM after 48 hrs by HPLC analysis in presence of spermidine and aminoguanidine relative to control; format: cell-based; method in brief: as §2
Homo sapiens [10] = organism: Homo sapiens; test: Inhibition of polyamine transport system in DFMO-treated human L3.6PL cells assessed as reduction in intracellular putrescine level at 7 uM after 48 hrs by HPLC analysis in presence of spermidine and aminoguanidine; format: cell-based; method in brief: as §2
Homo sapiens [11] = organism: Homo sapiens; test: Inhibition of polyamine transport system in human L3.6PL cells assessed as reduction in intracellular spermidine level at 7 uM after 48 hrs by HPLC analysis in presence of aminoguanidine relative to control; format: cell-based; method in brief: as §2
Homo sapiens [12] = organism: Homo sapiens; test: Inhibition of polyamine transport system in DFMO-treated human L3.6PL cells assessed as total polyamine level at 7 uM after 48 hrs by HPLC analysis in presence of spermidine and aminoguanidine relative to control; method in brief: as §2
[13] = Cytotoxicity against human L3.6PL cells assessed as growth at 7 uM after 48 hrs in presence of spermidine and aminoguanidine relative to control; format: functional; conditions: read-out: Activity; method in brief: as §2
Homo sapiens [14] = organism: Homo sapiens; test: Inhibition of polyamine transport system in DFMO-treated human L3.6PL cells assessed as increase in spermine level at 7 uM after 48 hrs by HPLC analysis in presence of spermidine and aminoguanidine relative to control; set-up: scale not given: the % may be the effect or the level left; method in brief: as §2
[15] = Cytotoxicity against human L3.6PL cells assessed as growth at 7 uM after 48 hrs in presence of aminoguanidine relative to control; format: functional; conditions: read-out: Activity; method in brief: as §2
[16] = Cytotoxicity against DFMO-treated human L3.6PL cells assessed as growth at 7 uM after 48 hrs in presence of spermidine and aminoguanidine relative to control; format: functional; conditions: read-out: Activity; method in brief: as §2
Homo sapiens [17] = organism: Homo sapiens; test: Inhibition of polyamine transport system in human L3.6PL cells assessed as total polyamine level at 7 uM after 48 hrs by HPLC analysis in presence of aminoguanidine relative to control; format: cell-based; method in brief: as §2
Homo sapiens [18] = organism: Homo sapiens; test: Inhibition of polyamine transport system in human L3.6PL cells assessed as total polyamine level at 7 uM after 48 hrs by HPLC analysis in presence of spermidine and aminoguanidine relative to control; format: cell-based; method in brief: as §2
[19] = Cytotoxicity against human L3.6PL cells assessed as cell viability at 0.01 uM after 48 hrs by MTS assay in presence of aminoguanidine relative to control; format: cell-based; conditions: read-out: Activity
Method in brief: (§3)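 L3.6pl cells plated at 5000 cells/mL and pretreated 24 h with 250 μM aminoguanidine. Exposed to compound for 48 h at 37 °C. Growth read by MTS absorbance at 490 nm relative to untreated control.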

Homo sapiens [20] = organism: Homo sapiens; test: Inhibition of polyamine transport system-mediated [3H]-spermidine uptake in DFMO-treated human L3.6PL cells at IC10 after 48 hrs in presence of aminoguanidine
[21] = Selectivity ratio of IC50 for polyamine transport-deficient CHO-MG cells to IC50 for CHO cells; format: ADME, cell-based, Cricetulus griseus; conditions: chinese hamster, polyamine transport-deficient CHO-MG cells and CHO cells; read-out: Ratio IC50
[22] = Cytotoxicity against human L3.6PL cells assessed as cell viability at 0.1 uM after 48 hrs by MTS assay in presence of aminoguanidine relative to control; format: cell-based; conditions: read-out: Activity; method in brief: as §3

Row | SMILES | EC50 [1] | pIC50 [2] | IC10 [2] | pEC50 [1] | pIC50 (CHO-MG) | pKi [3] | pIC50 (CHO) | IC10 (CHO) | pEC50 [4] | inhibition (Homo sapiens [20]) | selectivity ratio [21] | further results
1 | Cl.NCCCNCCCCNCCCNC(=O)c1cc(C(=O)NCCCNCCCCNCCCN)cc(C(=O)NCCCNCCCCNCCCN)c1 | Not Active | 4.32 | 8 µM |  |  |  |  |  |  |  |  | 
2 | Cl.NCCCCNCCCCNCc1cc(CNCCCCNCCCCN)cc(CNCCCCNCCCCN)c1 |  | < 4.00 | 10 µM | 6.11 | 4.17 | 7.44 | < 4.00 | 10 µM | 6.47 |  |  | pIC50 [5]: 3.73; inhibition (Homo sapiens [6]): Active; inhibition (Homo sapiens [7]): Active
3 | CNCCCCNCCCCNCc1cc(CNCCCCNCCCCNC)cc(CNCCCCNCCCCNC)c1.Cl |  | < 4.00 | 10 µM | 5.85 | 3.91 | 7.26 | < 4.00 | 10 µM | 6.38 |  |  | inhibition (Homo sapiens [8]): 87%; inhibition (Homo sapiens [9]): 33%; inhibition (Homo sapiens [10]): Active; inhibition (Homo sapiens [11]): 27%; Activity (Homo sapiens [12]): 19.9 nmol/mg; growth at 7 µM [13]: 88%; Activity (Homo sapiens [14]): 67%; growth at 7 µM [15]: 117%; growth at 7 µM [16]: 70%; Activity (Homo sapiens [17]): 40.4 nmol/mg; pIC50 [5]: 3.74; Activity (Homo sapiens [18]): 37.4 nmol/mg
4 | Cl.NCCCCNCCCCNCCCCNCc1cccc(CNCCCCNCCCCNCCCCN)c1 | Not Active | 5.12 | 0.01 µM |  | 4.87 |  | 7.40 | 0.01 µM |  | inactive | 335 | viability at 48 h, 0.01 µM [19]: 8%
5 | Cl.NCCCCNCCCCNCc1cccc(CNCCCCNCCCCN)c1 | Not Active | 4.28 | 0.1 µM |  | 4.52 |  | 7.55 | 0.01 µM |  | inactive | 1070 | viability at 48 h, 0.1 µM [22]: 8%
6 | NCCCCNCCCCNCc1c2ccccc2cc2ccccc12 |  |  |  |  |  |  |  |  |  |  | 148 | 
7 | Cl.NCCCCNCCCCNCCCCNC(=O)c1cc(C(=O)NCCCCNCCCCNCCCCN)cc(C(=O)NCCCCNCCCCNCCCCN)c1 | Not Active | 5.01 | 1 µM |  | 4.16 |  | 4.80 | 1 µM |  | inactive | 4.3 | 
8 | Cl.NCCCCNCCCCNC(=O)c1cc(C(=O)NCCCCNCCCCN)cc(C(=O)NCCCCNCCCCN)c1 |  | < 4.00 | > 100 µM | 4.05 | < 4.00 | 6.40 | < 4.00 | > 100 µM | 4.22 |  |  | 
9 | Cl.NCCCCNCCCCNCc1ccc(CNCCCCNCCCCN)cc1 |  |  |  |  |  |  | 7.57 | 0.001 µM |  |  | 727 | 
10 | Cl.NCCCC[C@H](N)C(=O)NCCCNCCCCNCCCN |  |  | > 100 µM |  |  |  |  | > 100 µM |  |  |  | 
